# From ChEMBL document CHEMBL3352107, “Development of radamide analogs as Grp94 inhibitors” (Bioorg Med Chem, 2014)
# Calls of active or inactive are those of the source. The calls are words filed in the database; no cut-off is given here.
# Columns and labels:
# [1] = target: Endoplasmin (Homo sapiens) (UniProt P14625); assay: Inhibition of recombinant Grp94 (unknown origin) assessed as tracer bound at 25 uM after 24 hrs by fluorescence polarization assay relative to control; set-up: scale not given: the % may be the effect or the level left
# Sequence of Endoplasmin (Homo sapiens) (P14625 whole entry, canonical isoform): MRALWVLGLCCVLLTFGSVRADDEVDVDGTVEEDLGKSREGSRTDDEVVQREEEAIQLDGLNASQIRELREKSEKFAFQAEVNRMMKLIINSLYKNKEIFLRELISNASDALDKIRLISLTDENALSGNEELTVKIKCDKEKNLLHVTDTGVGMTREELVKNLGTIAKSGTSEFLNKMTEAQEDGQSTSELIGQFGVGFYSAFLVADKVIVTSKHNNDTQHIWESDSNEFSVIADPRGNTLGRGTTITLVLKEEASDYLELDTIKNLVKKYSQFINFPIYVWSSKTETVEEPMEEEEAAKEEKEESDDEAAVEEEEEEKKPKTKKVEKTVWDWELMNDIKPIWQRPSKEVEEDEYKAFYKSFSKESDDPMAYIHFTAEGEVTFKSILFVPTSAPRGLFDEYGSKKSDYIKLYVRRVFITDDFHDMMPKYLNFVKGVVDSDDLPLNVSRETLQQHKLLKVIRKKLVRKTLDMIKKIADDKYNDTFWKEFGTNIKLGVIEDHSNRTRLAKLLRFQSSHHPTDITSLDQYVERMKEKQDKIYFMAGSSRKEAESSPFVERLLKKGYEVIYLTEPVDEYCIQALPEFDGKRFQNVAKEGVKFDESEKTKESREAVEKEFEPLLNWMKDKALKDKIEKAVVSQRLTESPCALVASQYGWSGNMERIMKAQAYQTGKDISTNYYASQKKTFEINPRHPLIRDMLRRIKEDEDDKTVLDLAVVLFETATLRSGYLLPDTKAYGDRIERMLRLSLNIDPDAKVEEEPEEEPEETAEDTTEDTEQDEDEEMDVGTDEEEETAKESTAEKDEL
# In short: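 Single-point screen at 25 μM. Recombinant cGrp94 (10 nM) and FITC-geldanamycin tracer (6 nM) incubated 24 h at 4°C with rocking in HEPES pH 7.3 buffer containing molybdate, DTT, NP-40 and BGG (1% DMSO). Polarization read at 485/528 nm. Percent tracer bound scaled between DMSO mP (100%) and free tracer mP (0%). Geldanamycin 50 nM was the positive control. Triplicate.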
# [2] = target: Heat shock protein HSP 90-alpha (Homo sapiens) (UniProt P07900); assay: Inhibition of Hsp90alpha in human MDA-MB-231 cells assessed as Akt degradation at 80 uM by Western blot analysis; type: cell-based
# In short: (§1)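 Cells plated in 6-well plates and exposed 24 h to high and low compound concentrations, 15 μM radicicol, or DMSO only (0.25% DMSO final). Lysed in MPER with protease inhibitors on ice and clarified at 4°C. Protein measured by BCA. 20 μg per lane run reducing on SDS-PAGE, blotted to PVDF and probed with specific antibodies, HRP secondary, chemiluminescence. For IGF-II, medium volumes normalized to equal actin were blotted.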
# [3] = target: Endoplasmin (Homo sapiens) (UniProt P14625); assay: Inhibition of Gpr94 in human RPMI18226 cells assessed as decrease in IGF-II secretion at 0.25 to 2 fold antiproliferative IC50 concentration by Western blot analysis; type: cell-based; in short: as §1
# [4] = target: Heat shock protein HSP 90-alpha (Homo sapiens) (UniProt P07900); assay: Inhibition of Hsp90alpha in human MDA-MB-231 cells assessed as cyclin D1 degradation at 80 uM by Western blot analysis; type: cell-based; in short: as §1
# [5] = target: Endoplasmin (Homo sapiens) (UniProt P14625); assay: Inhibition of Gpr94 in human MDA-MB-231 cells assessed as decrease in IGF-II secretion at 1 to 10 uM by Western blot analysis; type: cell-based; in short: as §1
# [6] = target: Endoplasmin (Homo sapiens) (UniProt P14625); assay: Binding affinity to Gpr94 in human MDA-MB-231 cells assessed as conformational change using 9G10 antibody by immunoblotting analysis; type: cell-based
# In short: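 MDA-MB-231 cells treated overnight at 10 μM (high) or 1 μM (low). Radicicol 15 μM was the positive control and DMSO the negative control. Detergent lysates immunoprecipitated with the conformation-specific anti-Grp94 antibody 9G10, which recognizes only open, unliganded Grp94, on protein G magnetic beads. Precipitates immunoblotted for Grp94.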
# [7] = target: Endoplasmin (Homo sapiens) (UniProt P14625); assay: Binding affinity to Gpr94 in human RPMI18226 cells using 9G10 antibody by immunoblotting analysis; type: cell-based
# In short: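 Radicicol 15 μM was the positive control and DMSO the negative control. Detergent lysates pulled down with conformation-specific anti-Grp94 antibody 9G10 on protein G magnetic beads, then immunoblotted for Grp94.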
# [8] = system: MDA-MB-231; assay: Antiproliferative activity against human MDA-MB-231 cells after 72 hrs by MTS/PMS proliferation assay; type: functional, cell-based; conditions: MDA-MB-231, 72 h
# In short: (§2)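 Cells kept in RPMI1640 (RPMI 8226) or DMEM (MDA-MB-231) with nonessential amino acids, 2 mM L-glutamine, penicillin/streptomycin and 10% FBS at 37°C, 5% CO2. Seeded at 2000/well, attached overnight, then given compound across a concentration range in 1% DMSO final for 72 h. Viable cells read by MTS/PMS. 1% DMSO wells set as 100%. IC50 from separate triplicate experiments.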
# [9] = Antiproliferative activity against human RPMI18226 cells after 72 hrs by MTS/PMS proliferation assay; type: functional, cell-based; conditions: RPMI18226, 72 h; in short: as §2
# [10] = system: MDA-MB-231; assay: Cytotoxicity against human MDA-MB-231 cells at 2.5 to 25 uM after 24 hrs; type: cell-based; conditions: mda-mb-231, 24 h
# [11] = system: MDA-MB-231; assay: Inhibition of cell migration in human MDA-MB-231 cells assessed as reduction of cell migrated into scratched area after 16 to 24 hrs by wound healing assay; type: functional, cell-based
# In short: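 Cells seeded at 200000/well and grown 24 h to a confluent monolayer at 37°C, 5% CO2. Each well scratched with a sterile pipet tip and photographed at 0 h. Compound added at 2.5 up to 25 μM (0.25% DMSO final). Migration into the wound photographed at 16 and 24 h. Quadruplicate wells on two different days.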
# [12] = target: Heat shock protein HSP 90-alpha (Homo sapiens) (UniProt P07900); assay: Inhibition of Hsp90alpha in human RPMI18226 cells assessed as Akt degradation at 5 fold antiproliferative IC50 concentration by Western blot analysis; type: cell-based; in short: as §1
# [13] = target: Heat shock protein HSP 90-alpha (Homo sapiens) (UniProt P07900); assay: Inhibition of Hsp90alpha in human RPMI18226 cells assessed as cyclin D1 degradation at 5 fold antiproliferative IC50 concentration by Western blot analysis; type: cell-based; in short: as §1
# [14] = target: Endoplasmin (Homo sapiens) (UniProt P14625); assay: Inhibition of recombinant Grp94 (unknown origin) assessed as tracer bound at 25 uM after 24 hrs by fluorescence polarization assay relative to HSP90alpha (unknown origin)
# In short: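 Compounds at 25 μM incubated 24 h with either cGrp94 or Hsp90α plus FITC-geldanamycin tracer (1% DMSO) to compare the two isoforms. Fluorescence polarization gave percent tracer bound, with DMSO as 100% and free tracer as 0%. Geldanamycin 50 nM was the positive control. Triplicate.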
SMILES,Activity [1],other results
CCN(C(=O)CCc1c(Cl)c(O)cc(O)c1C(=O)OC)c1ccccc1,18.6%,–
COC(=O)c1c(O)cc(O)c(Cl)c1CCC(=O)Nc1cccnn1,12.2%,–
COC(=O)c1c(O)cc(O)c(Cl)c1CCC(=O)Nc1ccc(Br)cn1,0.1%,–
COC(=O)c1c(O)cc(O)c(Cl)c1CCC(=O)Nc1ccccc1Br,6.1%,–
COC(=O)c1c(O)cc(O)c(Cl)c1CCC(=O)NCCc1ccccc1,33%,–
COC(=O)c1c(O)cc(O)c(Cl)c1CCC(=O)Nc1cc(Cl)cc(Cl)c1,15.6%,–
COC(=O)c1c(O)cc(O)c(Cl)c1CCC(=O)Nc1cccc(OC)c1,27.4%,–
COC(=O)c1c(O)cc(O)c(Cl)c1CCC(=O)Nc1ccc(Br)cc1Br,50.7%,–
C#Cc1ccc(NC(=O)CCc2c(Cl)c(O)cc(O)c2C(=O)OC)cc1,12.7%,–
COC(=O)c1c(O)cc(O)c(Cl)c1CCC(=O)NNc1ccccc1,26.3%,–
COC(=O)c1c(O)cc(O)c(Cl)c1CCC(=O)Nc1nncs1,8.7%,–
COC(=O)c1c(O)cc(O)c(Cl)c1CCC(=O)Nc1nccs1,6.6%,inhibition [2]: Active; inhibition [3]: Active; inhibition [4]: Active; inhibition [5]: Active; Activity [6]: Dose-dependent effect; Activity [7]: Dose-dependent effect; IC50 [8]: 16 µM; IC50 [9]: 7.83 µM; Activity [10]: Non-toxic; inhibition [11]: Dose-dependent effect; inhibition [12]: Active; inhibition [13]: Active
COC(=O)c1c(O)cc(O)c(Cl)c1CCC(=O)N1CCc2ccccc21,23%,–
COC(=O)c1c(O)cc(O)c(Cl)c1CCC(=O)Nc1ncccc1Br,0.2%,–
COC(=O)c1c(O)cc(O)c(Cl)c1CCC(=O)Nc1ccc(OC)cc1,19.8%,–
COC(=O)c1c(O)cc(O)c(Cl)c1CCC(=O)Nc1ccccc1,19.8%,–

SMILES,Activity [1],other results
COC(=O)c1c(O)cc(O)c(Cl)c1CCC(=O)Nc1ccccc1Cl,0.1%,Ratio [14]: 8
COC(=O)c1c(O)cc(O)c(Cl)c1CCC(=O)Nc1ccc(I)cc1,29.8%,–
COC(=O)c1c(O)cc(O)c(Cl)c1CCC(=O)Nc1ccccc1F,16.3%,–
COC(=O)c1c(O)cc(O)c(Cl)c1CCC(=O)Nc1ccc(-c2ccccc2)cc1,85%,–
COC(=O)c1c(O)cc(O)c(Cl)c1CCC(=O)N(C)c1ccccc1,16.7%,–
COC(=O)c1c(O)cc(O)c(Cl)c1CCC(=O)Nc1ccncc1,34.9%,–
COC(=O)c1c(O)cc(O)c(Cl)c1CCC(=O)Nc1ccc(C(F)(F)F)cc1,34.5%,–
COC(=O)c1c(O)cc(O)c(Cl)c1CCC(=O)Nc1ncns1,10.2%,–
COC(=O)c1c(O)cc(O)c(Cl)c1CCC(=O)Nc1cccc(Cl)n1,1.4%,–
COC(=O)c1c(O)cc(O)c(Cl)c1CCC(=O)Nc1nnc(Br)s1,5.1%,–
COC(=O)c1c(O)cc(O)c(Cl)c1CCC(=O)Nc1ccccc1C,3.4%,–
COC(=O)c1c(O)cc(O)c(Cl)c1CCC(=O)Nc1ccc(Br)cc1,2.1%,Ratio [14]: 27
COC(=O)c1c(O)cc(O)c(Cl)c1CCC(=O)Nc1cccc(N)c1,17.4%,–
COC(=O)c1c(O)cc(O)c(Cl)c1CCC(=O)Nc1cccc(NC(C)=O)c1,8.3%,–
COC(=O)c1c(O)cc(O)c(Cl)c1CCC(=O)Nc1cccc(Br)c1,9.3%,–
COC(=O)c1c(O)cc(O)c(Cl)c1CCC(=O)Nc1ncccn1,16.7%,–
